From ChEMBL document CHEMBL3124835 (J Nat Prod, 2014)
Activity calls are given as the source filed them. No cut-off for these calls is given here.

Tests used:
[1] = test system: Human immunodeficiency virus 1; assay: Reactivation of latent HIV1 NL4-3-Luc expression in human naive CD4+ T cells treated 7 days post-infection measured after 48 hrs by luminescence plate reader analysis relative to SAHA-treated control; type: functional; parameters: concentration or dose not given beside the values
How it was run: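 Primary naive CD4+ T cells from healthy HIV-negative donor PBMCs, purified by negative selection. Activated 3 days with anti-CD3/CD28 beads (1 bead:2 cells), anti-IL-4, anti-IL-12p70 and 10 ng/mL TGF-β, then kept 2 days in 30 U/mL IL-2 and infected with NL4-3-Luc. Seven days after infection, 10 000 cells/well exposed to compound for 48 h; BriteGlo luminescence read-out.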

[2] = test system: Human immunodeficiency virus 1; assay: Reactivation of latent HIV1 NL4-3-Luc expression in human naive CD4+ T cells treated 7 days post-infection measured after 48 hrs by luminescence plate reader analysis; type: functional, organism-based, T-cell
[3] = molecular target: Protein kinase C (PKC) (Homo sapiens) (UniProt O94806+P41743+P17252+P05129+Q05655+P05771+Q05513+Q02156+P24723+Q15139+Q04759); assay: Activation of PKC in human Jurkat cells assessed as NF-kappaB reporter gene activation after 24 hrs by FACS analysis; type: cell-based
[4] = test system: Human immunodeficiency virus 1; assay: Reactivation of latent HIV1 NL4-3-Luc expression in human naive CD4+ T cells assessed as HIV-1 RNA expression treated 7 days post-infection by RT-qPCR analysis; type: functional, organism-based; details: T-cell
[5] = Human immunodeficiency virus 1, NL4-3, T-cell, read-out: EC50

Structure (SMILES)	Activity ([1]; T-cell)	EC50 ([2]; t-cell)	Activity [3]	Activity [1] [%]	EC50 [2, 5] [µM]	Activity [4]
C[C@@H]1CC(O)C2C=CC(CC(=O)Cc3c(Cl)c(O)cc(O)c3C(=O)O1)O2 (stereo not given in full)	inactive	Not Active				
C[C@@H]1CC(O)/C=C/C(O)C(O)CC(=O)Cc2c(Cl)c(O)cc(O)c2C(=O)O1 (stereo not given in full)	inactive	Not Active				
C[C@@H]1C[C@H]2O[C@@H]2/C=C\C=C\C(=O)Cc2c(Cl)c(O)cc(O)c2C(=O)O1 [RADICICOL]			inactive	98	9.1	Active
C[C@@H]1C[C@@H](O)/C=C\[C@H](O)CCC(=O)Cc2c(Cl)c(O)cc(O)c2C(=O)O1 [POCHONIN N]	inactive	Not Active				
C[C@H]1C[C@H]2O[C@@H]2C[C@H](O)/C=C/C(=O)Cc2c(Cl)c(O)cc(O)c2C(=O)O1 [POCHONIN B]				98	39.6	
O=C(NCCSSCCNC(=O)/C(Cc1ccc(O)c(Br)c1)=N/O)/C(Cc1ccc(O)c(Br)c1)=N/O [PSAMMAPLIN A]				100	0.2	
C[C@@H]1C[C@@H](O)[C@@H](O)/C=C\C=C\C(=O)Cc2c(Cl)c(O)cc(O)c2C(=O)O1				25	24.9	
CCC(=O)CCCCC[C@@H]1NC(=O)[C@H]2CCCCN2C(=O)[C@H]([C@@H](C)CC)NC(=O)[C@H](Cc2cn(OC)c3ccccc23)NC1=O [APICIDIN]				100	0.3	
C[C@H]1C[C@H](O)C(Cl)/C=C\C=C\C(=O)Cc2c(Cl)c(O)cc(O)c2C(=O)O1 (stereo not given in full) [POCHONIN C]				92	6.3	
